Hits are enriched below; roughly 2.6% of the tested compounds scored in any of these assays.
NR2E3 ag-1 = inhibitors of NR2E3-RetCOR corepressor binding, primary screen, NR2E3 agonist project, biochemical, TR-FRET, GST-NR2E3, biotin-RetCOR | Photoreceptor-specific nuclear receptor (Homo sapiens), Q9Y5X4 | 1536-well | inhibition of corepressor binding, % at 4.78 µM | 320,000 tested, 0.12% active | AID 2300, 2010;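 active means percent inhibition above the cutoff of mean plus 3 SD of all tested compounds, set per screening campaign, cut at about 20% in these data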;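 further: 0% = DMSO wells and 100% = biotin wells as full block of FRET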
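System: GST-NR2E3 and biotin-RetCOR proteins; probe or stimulus: 7 nM biotin-RetCOR; doses: compound at 4.8 µM, single dose; schedule: Compound–protein incubation for 5 h at 4 °C; detection: time-resolved FRET; read-out: percent inhibition; controls: biotin wells as high control, 0.6% DMSO wells as low control; format: 1536-well plates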
NR2E3 ag-2 = NR2E3 agonists in two-hybrid cells, primary screen, cell-based, luminescence, CHO-S, Gal4-NCOR/VP16-NR2E3; 360,000 tested, 0.35% active; luciferase; AID 602229, 2012; inhibition of corepressor binding, % at 3.98 µM;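 active means inhibition above the mean of all tested compounds plus 3 SD, cut at about 70% in these data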;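 further: 0% = DMSO with NR2E3 transfected cells and 100% = cells lacking NR2E3 construct; higher means lower luciferase signal from less NR2E3 corepressor binding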
rCAG binder = binders of r(CAG) RNA repeats, primary screen, biochemical, fluorescence; r(CAG) RNA repeat, TO-PRO-1 dye displacement fluorescence; inhibition, % at 3 µM; 370,000 tested, 1.3% active; AID 651821, 2012;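 active means inhibition above the plate cutoff, the mean of all test compounds on that plate plus 3 SD, cut at about 35% in these data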;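 further: 0% = DMSO alone and 100% = 100 µM mitoxantrone as full dye displacement; higher means more dye released from RNA so lower well fluorescence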
PG9 binder = binders of HIV-1 gp120 antibody PG9, primary screen, biochemical, TR-FRET. TR-FRET gp120-PG9 antibody binding. inhibition, % at 6.7 µM. 360,000 tested, 0.43% active; in the data active means inhibition above about 8.5%
Rev-erbA mod = modulators of Rev-erb alpha DNA binding, primary screen, biochemical, FITC-DNA, fluorescence polarization, uHTS. Nuclear receptor subfamily 1 group D member 1 (Homo sapiens), P20393. Rev-erbα–FITC-DNA binding, 90 min. activity, % at 10 µM. 370,000 tested, 0.79% active. AID 1259318, 2017;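 active means activity above about 14%, limit read from the data; passing the limit was not always enough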;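 further: 0% = DMSO wells with 35 nM protein and 100% = DMSO wells with 750 nM protein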
Target sequence (P20393 whole entry, looked up): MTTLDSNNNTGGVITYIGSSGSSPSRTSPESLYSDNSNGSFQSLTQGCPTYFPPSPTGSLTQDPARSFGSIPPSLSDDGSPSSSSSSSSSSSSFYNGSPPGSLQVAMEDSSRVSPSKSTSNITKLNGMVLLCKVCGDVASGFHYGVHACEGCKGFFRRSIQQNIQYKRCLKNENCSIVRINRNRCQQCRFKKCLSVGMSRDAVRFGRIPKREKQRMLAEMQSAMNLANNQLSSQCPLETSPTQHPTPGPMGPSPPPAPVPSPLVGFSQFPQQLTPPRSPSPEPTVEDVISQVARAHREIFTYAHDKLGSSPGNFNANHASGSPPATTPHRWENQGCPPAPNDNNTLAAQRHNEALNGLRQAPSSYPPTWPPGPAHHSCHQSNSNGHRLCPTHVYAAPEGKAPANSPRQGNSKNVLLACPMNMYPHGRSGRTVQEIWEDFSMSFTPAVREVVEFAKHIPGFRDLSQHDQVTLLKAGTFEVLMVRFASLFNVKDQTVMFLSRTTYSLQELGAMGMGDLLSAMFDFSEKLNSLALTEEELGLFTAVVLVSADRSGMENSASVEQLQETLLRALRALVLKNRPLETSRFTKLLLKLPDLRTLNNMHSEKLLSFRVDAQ
PG9 binder conf = binders of anti-gp120 antibody PG9, confirmation, biochemical, TR-FRET | shares compounds with PG9 binder | TR-FRET PG9 antibody binding | inhibition, % at 6.7 µM | 1,500 tested, 90% active | AID 651571, 2012; in the data active means inhibition above about 9%
PGV04 counter = binders of control antibody PGV04, counter-screen for PG9 antibody binder project, biochemical, TR-FRET, distinct HIV envelope site | TR-FRET PGV04 antibody-gp120 binding | shares compounds with PG9 binder | inhibition, % at 6.7 µM | AID 651604, 2012 | 1,500 tested, 95% active; in the data active means inhibition above about 9.5%
PG9 binder DR = small-molecule binders of antibody PG9, dose response, biochemical, TR-FRET, HIV-1 gp120 antibody; shares compounds with PG9 binder; TR-FRET PG9 antibody-gp120 binding inhibition; IC50, µM; 95 tested, under 10 active; in the data active means IC50 below about 10 µM
PGV04 DR counter = binders of control antibody PGV04, dose response, counter-screen for PG9 antibody binder project, biochemical, TR-FRET, distinct HIV envelope site | shares compounds with PG9 binder | TR-FRET binding to control antibody PGV04 | IC50, µM | 95 tested, 20% active | AID 651937, 2012
PG126 binding DR = binders of control antibody PG126, dose response, counter-screen for PG9 antibody binder project, biochemical, TR-FRET, distinct HIV envelope site | shares compounds with PG9 binder | TR-FRET binding to antibody PG126, counterscreen | IC50, µM | 95 tested, 20% active | AID 651939, 2012
* = called active by the depositor; nt = no result shown. Unless noted, no stated cut-off is given here; in the data, active means IC50 below about 9 µM; inactive means the rest.

SMILES	NR2E3 ag-1	NR2E3 ag-2	rCAG binder	PG9 binder	Rev-erbA mod	PG9 binder conf	PGV04 counter	others
NS(=O)(=O)c1ccc(NC(=O)c2ccc(-c3ccccc3)cc2)cc1	nt	-28	20	9.3*	3	13*	25*
C#CCNC(=O)c1cc2c(Br)ccc(Br)c2nc1N	nt	-19	17	17*	4	18*	22*
COc1cc(C(=O)NNC(=O)c2ccccc2OCc2c(C)noc2C)cc(OC)c1OC	1	18	-1	-2	2	nt	nt
CC1=C(C(=O)N(C)C)CC(CC(=O)NCCc2ccccn2)C(=O)N1Cc1ccccc1 (stereo not given)	nt	-18	0	0	-6	nt	nt
COc1ccc(CCNC(=O)CCc2nc3sc4c(c3c(=O)[nH]2)CCCC4)cc1	3	-4	9	7	0	nt	nt
Cc1cc2cc3c(cc2nc1SCC(=O)OC(C)C)OCCO3	5	-2	-5	17*	10	23*	26*
CCCc1c(C)nc2ccccc2c1SCCC#N	0	-8	-9	0	2	nt	nt
O=C(NCc1ccccc1OC(F)(F)F)C1CCC(=O)N(CCCN2CCOCC2)C1 (stereo not given)	nt	18	1	-1	4	nt	nt
CCCCc1nc2sc3c(SCC(=O)NCc4ccco4)ncnc3c2c2c1CCC2	7	-8	6	84*	6	87*	82*	PG9 binder DR=3.3*;PGV04 DR counter=1.5*;PG126 binding DR=1.7*
CC(=O)c1ccc(NC(=O)CCc2nc3sc4c(c3c(=O)[nH]2)CCCC4)cc1	-14	10	10	11*	12	23*	33*
CC(C)(C)CNC(=O)c1cc2c(Br)ccc(Br)c2nc1N	nt	-14	9	10.0*	11	7	14*
CCc1c(C)nc2c(Br)cccc2c1SCCC#N	1	-28	3	9.6*	13	13*	19*
COc1ccc(C(=O)N(c2c(C)cccc2C)C(COC(C)=O)COC(C)=O)cc1	nt	-19	-1	-1	-6	nt	nt
C[C@H](CO)N1C[C@H](C)[C@H](CN(C)C(=O)Nc2ccccc2F)OCc2cnnn2CCCC1=O	nt	-3	0	-1	7	nt	nt
Cc1nc(SCC(=O)NCc2ccco2)c2c(C)c(C)sc2n1	1	2	-3	-3	-2	nt	nt
CCc1c(C)nc2ccc(Br)cc2c1SCCC#N	13	-28	-4	11*	5	13*	20*
Nc1nc2sc3c(c2cc1C(=O)NCC(=O)O)CCCC3	-1	-9	0	-2	-6	nt	nt
Cc1cc(N2CCN(C(=O)OC(C)(C)C)C[C@@H]2C)ccc1N1CCN(Cc2ccccc2)[C@H](C)C1	nt	nt	3	1	1	nt	nt
COCCNC(=O)C1(C)CCN(C(=O)c2sccc2C)C1 (stereo not given)	nt	-14	0	0	-4	nt	nt
COc1ccc2ccc(OCC(=O)Nc3cc(C)on3)cc2c1	3	-13	0	21*	10	25*	34*
CCOC(=O)C1=C(C)NC(SCC(N)=O)=C(C#N)C1c1ccccc1 (stereo not given)	-1	-12	-4	14*	5	8	10*
O=C(Nc1ncc(Cc2ccc(SC(F)F)cc2)s1)c1ccc(OC(F)F)cc1	0	10	7	22*	14	12*	18*
O=c1oc(-c2cccs2)nc2c1cnn2-c1ccccc1	1	10	1	9.5*	2	13*	18*
CCN(CC(=O)NCc1cccs1)C(=O)/C=C/c1cc(Br)ccc1OC(F)F	3	-3	4	0	-6	nt	nt
CCOC(=O)C1=C(C)NC(SCC(N)=O)=C(C#N)C1c1ccncc1 (stereo not given)	2	-2	-1	0	-2	nt	nt
SMILES	NR2E3 ag-1	NR2E3 ag-2	rCAG binder	PG9 binder	Rev-erbA mod	PG9 binder conf	PGV04 counter	others
COc1cccc(OCCSc2nc3ccccc3c(=O)[nH]2)c1	6	-9	4	24*	21	23*	31*
O=C(CCc1nc2sc3c(c2c(=O)[nH]1)CCCC3)NCCOc1ccccc1	-2	-27	15	24*	-4	24*	47*
Cc1noc(C)c1S(=O)(=O)N(C)C[C@H]1Oc2c(NC(=O)NC(C)C)cccc2C(=O)N([C@H](C)CO)C[C@@H]1C	nt	4	-8	1	2	nt	nt
Cc1cccc(NC(=O)CNC(=O)CCc2nc3sc4c(c3c(=O)[nH]2)CCCC4)c1C	2	-5	22	22*	-16	21*	40*
O=C(CCc1nc2sc3c(c2c(=O)[nH]1)CCCC3)Nc1ccccc1Cl	-2	27	5	17*	4	19*	34*
COC(=O)c1cccc(Cn2c(Cl)c(/C=N/NC(=O)c3ccco3)sc2=O)c1	-2	-21	9	0	-3	nt	nt
COc1ccc(OC)c(C(C(=O)NC2CCCCC2)N(C(=O)c2snc(C(N)=O)c2N)c2ccccc2OC)c1 (stereo not given)	0	-10	1	36*	15	36*	60*
Cc1nc(SCC(=O)Nc2cc(C(N)=O)cc(C(N)=O)c2)c2c(C)c(C)sc2n1	14	-67	5	11*	8	18*	36*
COC(=O)c1ccccc1NC(=O)c1cccc(NC(=O)CSCc2ccccc2)c1C	4	24	-2	33*	15	28*	43*
Cc1cc(=O)oc2cc(NC(=O)C(C)Oc3cccc(Cl)c3)ccc12 (stereo not given)	-1	-11	4	10.0*	13	12*	19*
